Source: ChEMBL document CHEMBL1795239, “MAO inhibitory activity modulation: 3-Phenylcoumarins versus 3-benzoylcoumarins” (Bioorg Med Chem Lett, 2011)

How the values were obtained:
[1] = target: T1, Amine oxidase [flavin-containing] A (Homo sapiens, UniProt P21397); experiment: Inhibition of human recombinant MAO-A using p-tyramine substrate at 100 uM by fluorometric method
T1 sequence (P21397 whole entry): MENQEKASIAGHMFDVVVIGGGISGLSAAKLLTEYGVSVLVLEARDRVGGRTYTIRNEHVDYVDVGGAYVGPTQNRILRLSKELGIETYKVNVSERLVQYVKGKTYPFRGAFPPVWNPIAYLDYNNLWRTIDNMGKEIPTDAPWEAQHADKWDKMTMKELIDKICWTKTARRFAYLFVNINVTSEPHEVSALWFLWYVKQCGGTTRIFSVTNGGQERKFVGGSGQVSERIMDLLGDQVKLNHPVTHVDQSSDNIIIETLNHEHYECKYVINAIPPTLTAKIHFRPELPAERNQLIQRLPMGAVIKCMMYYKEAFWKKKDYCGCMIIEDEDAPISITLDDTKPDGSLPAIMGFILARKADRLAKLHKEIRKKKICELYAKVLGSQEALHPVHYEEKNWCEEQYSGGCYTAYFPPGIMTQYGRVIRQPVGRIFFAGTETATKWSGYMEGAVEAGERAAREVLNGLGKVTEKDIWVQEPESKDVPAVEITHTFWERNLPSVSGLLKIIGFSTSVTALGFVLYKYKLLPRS
Summary of the method: (§1)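 Recombinant human MAO-A or MAO-B expressed in baculovirus-infected BTI insect cells. Enzyme amounts set so both isoforms give the same rate, 165 pmol p-tyramine/min. Assay run in 0.05 M sodium phosphate pH 7.4 at 37 °C with compounds at several concentrations, 200 Amplex Red, 1 U/mL horseradish peroxidase and 1 mM p-tyramine. Resorufin fluorescence (ex 545/em 590 nm) read over a linear 15 min window. Vehicle controls run alongside.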

[2] = target: T2, Amine oxidase [flavin-containing] B (Homo sapiens, UniProt P27338); experiment: Inhibition of human recombinant MAO-B using p-tyramine substrate by fluorometric method
T2 sequence (P27338 whole entry): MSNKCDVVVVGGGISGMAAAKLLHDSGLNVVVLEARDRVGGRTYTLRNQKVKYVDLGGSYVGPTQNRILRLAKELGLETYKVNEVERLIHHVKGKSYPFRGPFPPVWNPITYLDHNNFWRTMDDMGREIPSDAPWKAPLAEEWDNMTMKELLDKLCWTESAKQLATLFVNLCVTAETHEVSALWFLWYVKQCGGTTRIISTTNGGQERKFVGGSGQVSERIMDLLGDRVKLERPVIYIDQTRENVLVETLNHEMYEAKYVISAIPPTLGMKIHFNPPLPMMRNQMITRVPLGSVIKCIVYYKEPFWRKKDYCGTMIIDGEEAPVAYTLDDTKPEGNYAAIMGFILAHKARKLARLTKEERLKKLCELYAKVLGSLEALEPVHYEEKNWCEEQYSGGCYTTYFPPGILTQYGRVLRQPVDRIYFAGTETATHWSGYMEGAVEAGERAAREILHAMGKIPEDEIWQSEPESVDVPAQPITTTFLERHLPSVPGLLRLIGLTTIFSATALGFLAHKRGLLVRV

[3] = species on record: Homo sapiens; experiment: Selectivity index, ratio of IC50 for human recombinant MAO-A to human recombinant MAO-B
Summary of the method: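 MAO-B selectivity index is IC50(MAO-A)/IC50(MAO-B). Both IC50s come from the fluorimetric Amplex Red/peroxidase assay with 1 mM p-tyramine, using recombinant hMAO-A and hMAO-B from baculovirus-infected insect cells.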

[4] = target: T2, Amine oxidase [flavin-containing] B; experiment: Inhibition of human recombinant MAO-B using p-tyramine substrate at 100 uM by fluorometric method; details: for inhibition (INH): 100 µM; summary of the method: as §1
[5] = target: T1, Amine oxidase [flavin-containing] A; experiment: Inhibition of human recombinant MAO-A using p-tyramine substrate by fluorometric method

| inhibition (INH) [1] | IC50 [2] [µM] | Ratio IC50 [3] | inhibition (INH) [4] | IC50 [5] [µM] | inhibition at 100 µM [4] [%] | Structure (SMILES) |
| --- | --- | --- | --- | --- | --- | --- |
| Not Active | 0.0835 | > 1200 | – | – | – | COc1cc(Br)cc2cc(-c3ccccc3)c(=O)oc12 |
| Not Active | – | – | Not Active | – | – | COc1ccc(C(=O)c2cc3cc(Br)cc(OC)c3oc2=O)cc1 |
| – | 73.9 | 0.63 | – | 46.8 | – | O=C(c1ccccc1)c1cc2cc(Br)cc(O)c2oc1=O |
| Not Active | 30.9 | > 3.2 | – | – | – | O=c1oc2c(O)cc(Br)cc2cc1-c1ccccc1 |
| Not Active | – | – | Not Active | – | – | COc1cc(Br)cc2cc(C(=O)c3ccccc3)c(=O)oc12 |
| Not Active | 0.00135 | > 74100 | – | – | – | COc1ccc(-c2cc3cc(Br)cc(OC)c3oc2=O)cc1 |
| – | – | 0.19 | – | 19.2 | 45 | O=C(c1ccc(O)cc1)c1cc2cc(Br)cc(O)c2oc1=O |
| – | 16.9 | 1.2 | – | 20.7 | – | O=c1oc2c(O)cc(Br)cc2cc1-c1ccc(O)cc1 |
